The term inhibition denotes the percentage by which the read-out fell short of the control. Low readings indicate a weak effect, high ones a strong effect. For orientation: IC50 means the concentration that gives 50% inhibition. Low values mean greater potency, high ones weaker potency.

Assay [1] deals with GABA-A receptor; anion channel (Bos taurus) (UniProt P10063+P08220+P20237+P08219+P10064+P22300). Description: Inhibition of specific [3H]flunitrazepam binding to Benzodiazepine receptor in bovine brain membranes at 34 uM. Format: cell membranes.
Assay [2] has as its target GABA-A receptor; anion channel. Briefly: Inhibitory concentration against [3H]flunitrazepam binding to Benzodiazepine receptor in bovine brain membranes. The assay is classed as cell membranes. The method in brief: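 Membranes were made by homogenizing in ice-cold 0.32 M sucrose with protease inhibitors, spinning at 48000g, and osmotically shocking in 50 mM Tris-HCl. Membranes (0.4-0.5 mg protein, Lowry) were incubated with 1.0 nM [3H]flunitrazepam in 50 mM Tris-HCl at 0 °C for 90 min, then filtered and counted by scintillation. Nonspecific binding was defined with 10 μM diazepam. IC50 came from log-probit analysis of 4-6 concentrations, each in triplicate.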

The molecule `Cc1nn(-c2cccc(Cl)c2)c2c1c(N1CCN(C)CC1)nc1ccccc12` displayed an inhibition in assay [1] of 49%.
Regarding `Cc1[nH]nc2c1c(=O)[nH]c1ccccc12`, the inhibition in assay [1] was 47%.
On to `Cc1cccc(-n2nc(C)c3c(N4CCN(C)CC4)nc4ccccc4c32)c1`, for which the inhibition in assay [1] is 44%.
In assay [1], `Cc1nn(-c2ccc(Cl)cc2)c2c1c(=O)n(C)c1ccccc21` displayed an inhibition of 78%. The concentration for half-maximal inhibition (IC50) in assay [2] amounted to 2.7 µM.
In assay [1], `Cc1nn(-c2ccccc2)c2c1c(=O)n(C)c1ccccc21` came in with an inhibition of 85%. Also, the IC50 in assay [2] stood at 3.4 µM.
As for `Cc1cccc(-n2nc(C)c3c(Cl)nc4ccccc4c32)c1`, the inhibition in assay [1] was found to be 21%.
The same measure, in the same setting: as for `Cc1nn(-c2cccc(Cl)c2)c2c1c(N1CCOCC1)nc1ccccc12`, the figure is 24%; as for `Cc1ccc(-n2nc(C)c3c(O)nc4ccccc4c32)cc1`, 65%.
The molecule `Cc1nn(-c2cccc(Cl)c2)c2c1c(O)nc1ccccc12` returned an inhibition in assay [1] of 94%. Also, the IC50 in assay [2] was 4.4 µM.
In assay [1], `Cc1nn(-c2ccccc2)c2c1c(N1CCOCC1)nc1ccccc12` gave an inhibition of 8%.
On to `Cc1cccc(-n2nc(C)c3c(O)nc4ccccc4c32)c1`, for which the inhibition in assay [1] came out at 97%. For the same molecule, the IC50 in assay [2] amounted to 9 µM.
In assay [1], `Cc1nn(-c2ccccc2)c2c1c(N1CCN(C)CC1)nc1ccccc12` showed an inhibition of 41%.
In assay [1], `Cc1nn(-c2ccc(Cl)cc2)c2c1c(O)nc1ccccc12` returned an inhibition of 70%. In addition, in assay [2], the IC50 is 22 µM.
`COc1nc2ccccc2c2c1c(C)nn2-c1cccc(Cl)c1` showed an inhibition in assay [1] of 18%.
In turn, `Cc1cccc(-n2nc(C)c3c(N4CCOCC4)nc4ccccc4c32)c1` had an inhibition in assay [1] of 7%.
`Cc1nn(-c2ccc(Cl)cc2)c2c1c(N1CCN(C)CC1)nc1ccccc12` had an inhibition in assay [1] of 23%.
In assay [1], `Cc1nn(-c2ccccc2)c2c1c(O)nc1ccccc12` yielded an inhibition of 62%.
In turn, `Cc1nn(-c2cccc(Cl)c2)c2c1c(=O)n(C)c1ccccc21` had an inhibition in assay [1] of 96%. Besides, the IC50 in assay [2] was determined as 1 µM.
In the case of `Cc1nn(-c2cccc(Cl)c2)c2c1c(Cl)nc1ccccc12`, in assay [1], the inhibition was 21%.
`Cc1ccc(-n2nc(C)c3c(=O)n(C)c4ccccc4c32)cc1` gave an inhibition in assay [1] of 63%.
For `Cc1cccc(-n2nc(C)c3c(=O)n(C)c4ccccc4c32)c1`, the inhibition in assay [1] turned out to be 95%. In assay [2], this molecule registered an IC50 of 0.26 µM.

For the origin of these results see ChEMBL document CHEMBL1123403, “Pyrazolo[4,5-c]quinolines. 2. Synthesis and specific inhibition of benzodiazepine receptor binding” (J Med Chem, 1986).
